Test [1] has as its target T1, Protein farnesyltransferase (Mus musculus) (UniProt Q61239+Q8K2I1). The test can be described thus: Inhibition of v-ras posttranslational processing in NIH3T3 cells at 15 uM. The class given is cell-based. The procedure, abridged: (§1)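 NIH 3T3 cells expressing viral Ha-ras were metabolically labeled with [³⁵S]methionine while exposed to compound or solvent control. Cells were lysed after 24 h and Ras was immunoprecipitated to assess posttranslational processing. Scored as percent inhibition of processing; +++ means ≥90% inhibition. Lovastatin 15 μM was the reference.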

Test [2] addresses T1, Protein farnesyltransferase (Mus musculus). Kind of test: Inhibition of v-ras posttranslational processing in NIH3T3 cells at 100 uM. The class given is cell-based. The procedure, abridged:
as §1

Test [3] concerns NIH3T3. The test can be described thus: The cytotoxic endpoint, the highest nontoxic concentration for cultured NIH3T3 cells. It is filed as functional, cell-based. The note with it: Mus musculus. The procedure, abridged:
(§2)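 NIH3T3 fibroblasts exposed to compound for 48 h; viability read by MTT staining. Endpoint is the highest concentration tolerated without toxicity. Top concentration tested was 100 μM for most compounds; one lactone was dosed up to 1 mM.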

Test [4] concerns the target T1, Protein farnesyltransferase (Mus musculus). The test can be described thus: Inhibition of v-ras posttranslational processing in NIH3T3 cells at 1 uM. The class given is cell-based. The procedure, abridged:
as §1

Test [5] addresses Protein farnesyltransferase (Bos taurus, UniProt P29702+P49355). The test can be described thus: Inhibitory activity against Ras Farnesyl Protein transferase from bovine brain. The method, boiled down:
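FPTase purified from bovine brain (about 1 nM) incubated with [³H]FPP, recombinant Harvey-Ras and varying inhibitor concentrations. Protein was acid-precipitated and Ras-bound label counted by scintillation. IC50 is the concentration halving label incorporation relative to the no-inhibitor control, given as mean ± SEM with the number of determinations.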

The target of test [6] is T2, Geranylgeranyl transferase type I (Bos taurus, UniProt P29702+Q5EAD5). The test can be described thus: Inhibitory activity against bovine type-1 geranylgeranyl transferase. It is filed as protein-complex assay.
For test [7], the target named is T1, Protein farnesyltransferase (Mus musculus). Kind of test: Inhibition of v-ras posttranslational processing in NIH3T3 cells (No inhibition). The class given is cell-based. The method, boiled down:
as §1

Test [8] relates to NIH3T3. The test can be described thus: Highest nontoxic concentration in NIH3T3 cells. It is filed as functional, cell-based. The settings on record: Mus musculus. The method, boiled down: as §2
For test [9], the target named is T1, Protein farnesyltransferase (Mus musculus). The test can be described thus: Inhibition of v-ras posttranslational processing in NIH3T3 cells at 5 uM (No inhibition). The class given is cell-based. The method, boiled down: as §1
Test [10] has as its target T2, Geranylgeranyl transferase type I. The test can be described thus: In vitro inhibition of bovine type-1 geranylgeranyl transferase. The class given is protein-complex assay.
Test [11] concerns the target T1, Protein farnesyltransferase (Mus musculus). Kind of test: Inhibition of v-ras posttranslational processing in NIH3T3 cells at 10 uM. It is filed as cell-based. The procedure, abridged: as §1
Test [12] is described as follows: The binding affinity against Ras protein.

Active and inactive are the calls of the source. The rule behind the calls is not given here. Where only a bound is given, the exact number is not on record here.

One may read the inhibition as the percentage by which the read-out fell short of the control. For the compound `CC[C@H](C)C(=O)O[C@H]1C[C@@H](C)C=C2C=C[C@H](C)[C@H](CC[C@@H]3C[C@@H](O)CC(=O)O3)[C@H]21`, the inhibition in [1] was more than 90%.
For `CC[C@@H](C)[C@H](NC[C@@H](NC[C@@H](N)CS)[C@H](C)CC)C(=O)N[C@H]1CCOC1=O`, the inhibition in test [2] is more than 90%. Besides, the Concentration in test [3] was more than 1000 µM.
In turn, `CCC(C)[C@@H](CN[C@@H](Cc1ccccc1)C(=O)N[C@@H](CCSC)C(=O)OC)NCC(N)CS` (stereo partly specified) showed an inhibition in test [4] of 10%. Besides, in test [3], the Concentration was 1 µM.
A word on the IC50: it is the concentration that inhibits the measured activity by half. Take `CC[C@H](C)[C@H](NC[C@@H](N)CS)C(=O)N[C@@H](Cc1ccccc1)C(=O)N[C@@H](CCSC)C(=O)O`: the IC50 in [5] worked out at 18 nM; in test [6], 310 nM. Besides, in test [2], the inhibition was 10%. In addition, in test [3], the Concentration is more than 100 µM.
Regarding `CC[C@H](C)[C@H](NC[C@@H](N)CS)C(=O)N[C@H](C(=O)N[C@@H](CCO)C(=O)O)[C@@H](C)CC`, the IC50 in [5] was determined as 42 nM; in [6] it was 8000 nM. Besides, the inhibition result in [7] is “inactive”. Also, the Concentration in [3] was more than 100 µM.
Take `CCCCCCCCCCOC(=O)[C@H](CCSC)NC(=O)[C@H](Cc1ccccc1)NC(=O)[C@@H](NCC(N)CS)C(C)CC` (stereo partly specified): the Concentration in test [8] came to 2 µM.
Regarding `CCC(C)[C@H](NCC(N)CS)C(=O)N[C@@H](Cc1ccccc1)C(=O)N[C@@H](CCSC)C(=O)OCc1ccccc1` (stereo partly specified), the inhibition result in test [9] was “inactive”. In test [8], this compound gave a Concentration of 5 µM.
With `CCC(C)[C@H](NCC(N)CS)C(=O)N[C@H](CN[C@@H](CCSC)C(=O)O)Cc1ccccc1` (stereo partly specified), the values for the IC50 in test [10] and in [5] were 1100 nM and 140 nM, respectively.
Regarding `CC[C@H](C)[C@H](NC(=O)[C@@H](NC[C@@H](N)CS)C(C)C)C(=O)N[C@@H](CCSC)C(=O)O`, the figures for the IC50 in [5] and in test [6] were 7 nM and 28 nM, respectively.
In test [5], `CC[C@H](C)[C@H](NC(=O)[C@@H](NC(=O)[C@@H](N)CS)[C@@H](C)CC)C(=O)N[C@@H](CCO)C(=O)O` showed an IC50 of 330 nM.
For `CCOC(=O)[C@H](CCSC)NC(=O)[C@H](Cc1ccccc1)NC(=O)[C@@H](NCC(N)CS)C(C)CC` (stereo partly specified), in [11], the inhibition was determined as 10%. In [3], this compound came in with a Concentration of 10 µM.
For `CC[C@H](C)[C@H](NC(=O)[C@@H](N)CS)C(=O)N[C@@H](Cc1ccccc1)C(=O)N[C@@H](CCSC)C(=O)O`, the results for the IC50 in test [5] and in [6] were 27 nM and 300000 nM, respectively.
In the same order, the values of `CC[C@H](C)[C@H](NCCCS)C(=O)N[C@@H](Cc1ccccc1)C(=O)N[C@@H](CCSC)C(=O)O` are 50 nM and more than 10000 nM.
In turn, `CCC(C)[C@H](NC[C@@H](NC(=O)[C@@H](N)CS)C(C)CC)C(=O)N[C@@H](CCO)C(=O)O` (stereo partly specified) registered an IC50 in test [5] of 150 nM.
On to `CC[C@H](C)[C@H](NC[C@@H](N)CS)C(=O)N[C@H](C(=O)N[C@H]1CCOC1=O)[C@@H](C)CC`, for which the inhibition in [2] is 30%. In addition, the Concentration in test [3] is more than 100 µM.
On to `CCC(C)[C@@H](CN[C@@H](Cc1ccccc1)C(=O)N[C@@H](CCSC)C(=O)O)NCC(N)CS` (stereo partly specified), for which the figures for the IC50 in [10] and in test [5] were 5750 nM and 4.8 nM, respectively. The same compound came in with an inhibition in test [2] of 30%. This compound had a Concentration in [3] of more than 100 µM.
As for `CC[C@H](C)[C@H](NC(=O)[C@@H](NC(=O)[C@@H](N)CS)C(C)C)C(=O)N[C@@H](CCSC)C(=O)O`, the IC50 in test [5] came out at 165 nM; in test [6], 49000 nM.
For `CC[C@H](C)[C@H](NC(=O)[C@@H](NC[C@@H](N)CS)C(C)C)C(=O)N[C@@H](CC(C)C)C(=O)O`, the IC50 in [5] came out at 550 nM. This lies in the sub-micromolar range.
For `CC[C@H](C)[C@H](NC(=O)[C@@H](NCCCS)C(C)C)C(=O)N[C@@H](CCSC)C(=O)O`, the IC50 in test [5] is 29 nM; in [6] it was 2200 nM.
For orientation: Ki means the dissociation constant of the complex between target and ligand, obtained from inhibition or displacement. The low end stands for a stronger hold on the target, the high end for a looser hold on the target. For the compound `CC[C@H](C)[C@H](NC[C@@H](NC[C@@H](N)CS)[C@@H](C)CC)C(=O)N[C@@H](CCO)C(=O)O`, the concentration for half-maximal inhibition (IC50) in test [5] came out at 20 nM; in [6] it was 45000 nM. Besides, the inhibition result in test [7] was “inactive”. In addition, the inhibition constant Ki in test [12] is 20 nM. Further, the Concentration in test [3] was more than 100 µM.
`CCC(C)[C@@H](CN[C@@H](Cc1ccccc1)C(=O)N[C@@H](CCSC)C(=O)O)NCCCS` (stereo partly specified): the IC50 in test [10] is more than 10000 nM; in test [5], 400 nM.
